Publication PMC2651159 (Bioorganic & medicinal chemistry letters, 2008)

What was measured:
T. gondii TS-DHFR = target: T1, T. gondii TS-DHFR (Toxoplasma gondii, UniProt Q07422); experiment: Enzyme inhibition assay, T. gondii TS-DHFR; type: biochemical
T1 sequence (Q07422 1-610): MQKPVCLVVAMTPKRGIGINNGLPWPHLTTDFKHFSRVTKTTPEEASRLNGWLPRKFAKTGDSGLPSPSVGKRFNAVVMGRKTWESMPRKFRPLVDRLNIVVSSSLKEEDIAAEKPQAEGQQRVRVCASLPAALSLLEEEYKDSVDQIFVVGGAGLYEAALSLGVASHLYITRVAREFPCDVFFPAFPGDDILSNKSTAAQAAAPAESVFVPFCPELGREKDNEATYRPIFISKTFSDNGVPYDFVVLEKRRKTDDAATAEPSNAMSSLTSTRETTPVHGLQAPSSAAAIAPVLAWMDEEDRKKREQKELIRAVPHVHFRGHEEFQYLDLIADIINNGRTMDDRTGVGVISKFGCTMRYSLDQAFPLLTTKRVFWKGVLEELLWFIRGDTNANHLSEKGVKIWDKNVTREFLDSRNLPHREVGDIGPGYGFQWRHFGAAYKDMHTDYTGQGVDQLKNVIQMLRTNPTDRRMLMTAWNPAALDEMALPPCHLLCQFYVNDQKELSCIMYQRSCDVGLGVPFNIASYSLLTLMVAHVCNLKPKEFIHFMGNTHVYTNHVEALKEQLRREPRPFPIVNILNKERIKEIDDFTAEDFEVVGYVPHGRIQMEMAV
Summary of the method: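 IC50 determined for the test compound against T. gondii TS-DHFR. Enzyme and ligand concentrations were the same as in parallel runs on C. hominis TS-DHFR, human DHFR and human TS. Values are averages of at least three independent experiments.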

TS reaction of ChTS-DHFR = experiment: Inhibition of the TS reaction alone; type: biochemical, Cryptosporidium hominis; settings: 300 μM FMN
ChTS-DHFR R190G mutant = experiment: Inhibition of mutant ChTS-DHFR R190G; type: biochemical, Cryptosporidium hominis; settings: preliminary analysis
DHFR of ChTS-DHFR [1] = experiment: DHFR single-enzyme turnover; type: biochemical, Cryptosporidium hominis; settings: enzyme in five-fold excess of H2F
ChTS-DHFR [2] = target: T2, ChTS-DHFR (Cryptosporidium hominis, UniProt A0A0S4TER9); experiment: Steady-state spectroscopic enzyme inhibition assay; type: biochemical; settings: for Potency against ChTS-DHFR relative to FMN (in words): among the 50 compounds tested
DHFR of ChTS-DHFR [3] = experiment: Steady-state competition assay; type: biochemical, Cryptosporidium hominis
ChTS-DHFR [4] = target: T2, ChTS-DHFR; experiment: Pre-steady-state burst amplitude dose response; type: binding; settings: substrate in slight excess over enzyme
Summary of the method: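 Pre-steady-state kinetics of the DHFR step were observed on the millisecond time scale, with H2F substrate in slight excess over ChTS-DHFR. Burst amplitude was recorded across a dose series of test compound. Amplitude versus concentration was fit to a hyperbolic curve to derive a dissociation constant (Kd).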

[5] = test system: Cryptosporidium parasite growth; settings: cited from earlier work

Cc1cc2nc3c(=O)[nH]c(=O)nc-3n(C[C@H](O)[C@H](O)[C@H](O)COP(=O)(O)O)c2cc1C [FMN, Flavin mononucleotide]
Inhibition of TS-DHFR from Toxoplasma gondii (in words) (T. gondii TS-DHFR): did not inhibit
Inhibition of the TS reaction alone (TS reaction of ChTS-DHFR): little inhibition
Inhibitory effect on R190G mutant less than that against WT ChTS-DHFR (ChTS-DHFR R190G mutant): approximately 20%
Effect on rate of chemistry, DHFR single turnover (DHFR of ChTS-DHFR [1]; 500 μM FMN): no decrease
Effect on amplitude of the single-turnover plot (DHFR of ChTS-DHFR [1]): dose-dependent decrease
Change in IC50 on varying enzyme concentration (ChTS-DHFR [2]; enzyme concentration varied from 80 to 250 nM): no resulting change
Mode of inhibition with respect to H2folate (DHFR of ChTS-DHFR [3]; 200 μM FMN): noncompetitive (mixed)
Mode of inhibition with respect to NADPH (DHFR of ChTS-DHFR [3]; 200 μM FMN): uncompetitive
Vmax, H2F varied (DHFR of ChTS-DHFR [3]; in the presence of 200 μM FMN (no inhibitor: 2.35 ± 0.04)): 1.8 ± 0.1 µmol/min
Vmax, NADPH varied (DHFR of ChTS-DHFR [3]; in the presence of 200 μM FMN (no inhibitor: 2.37 ± 0.03)): 1.77 ± 0.01 µmol/min
Effect on DHFR burst amplitude (ChTS-DHFR [4]): dose-dependent decrease

Cc1cc2nc3c(=O)[nH]c(=O)nc-3n(C[C@H](O)[C@H](O)[C@H](O)CO)c2cc1C [riboflavin]
Potency against ChTS-DHFR relative to FMN (in words) (ChTS-DHFR [2]): comparable potency

COc1cccc2c1C(=O)C1=C(C2=O)C(O)C2=C(C1O)[C@@H](C[C@@H]1C[C@H](N)[C@@H](O)[C@H](C)O1)C[C@@](O)(/C(C)=N/NC(=O)c1ccccc1)C2 (stereo partly drawn) [Rubidazone]
IC50 (ChTS-DHFR [2]): > 500 µM

CC(=O)Oc1ccccc1C(=O)Nc1ncc([N+](=O)[O-])s1 [nitazoxanide]
Concentration range inhibiting parasite growth [5]: 1 to 40 µM

CC(=O)N[C@@H]1[C@@H](O)[C@H](O[C@@H]2O[C@H](CO)[C@@H](O)[C@H](O)[C@H]2NC(C)=O)[C@@H](CO)O[C@H]1O [Chitodextrin]
IC50 (ChTS-DHFR [2]): > 500 µM

COC1=C(N)C(=O)c2nc(-c3nc(C(=O)O)c(C)c(-c4ccc(OC)c(OC)c4O)c3N)ccc2C1=O [Streptonigrin]
Potency against ChTS-DHFR relative to FMN (in words) (ChTS-DHFR [2]): comparable potency

CC(=O)N1CCN(c2ccc(OCC3COC(Cn4ccnc4)(c4ccc(Cl)cc4Cl)O3)cc2)CC1 (stereo not drawn) [Ketoconazole, reference compound]
IC50 (ChTS-DHFR [2]): > 500 µM

C[C@H]1O[C@@H](O[C@H]2[C@@H](O)C[C@H](O[C@H]3[C@@H](O)C[C@H](O[C@H]4CC[C@@]5(C)[C@H](CC[C@@H]6[C@@H]5C[C@@H](O)[C@]5(C)[C@@H](C7=CC(=O)OC7)CC[C@]65O)C4)O[C@@H]3C)O[C@@H]2C)C[C@H](O)[C@@H]1O [Digoxin, reference compound]
IC50 (ChTS-DHFR [2]): > 500 µM
